Laboratory results published in ChEMBL document CHEMBL2417366, “Synthesis of novel isothiazolopyridines and their in vitro evaluation against Mycobacterium and Propionibacterium acnes” (Bioorg Med Chem, 2013).
Converted amounts (≈) assume the structure as drawn. The source made the active and inactive calls. No cut-off for these calls is given here.

Columns and labels:
Cutibacterium acnes [1] = assay: Induction of Propionibacterium acnes PCM 2400 replication at 15.6 ug/mL after 48 hrs by microplate Alamar blue assay relative to control; type: organism-based
[2] = test system: Mycobacterium tuberculosis; assay: Antibacterial activity against Mycobacterium tuberculosis H37Rv assessed as growth inhibition at 6.25 ug/mL by BACTEC 460 radiometric assay relative to control; type: functional; conditions: read-out: GI
Outline: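 M. tuberculosis H37Rv grown in BACTEC 12B medium and tested once at 6.25 μg/mL in a primary screen. Growth was read radiometrically on the BACTEC 460 system and reported as % inhibition.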

[3] = test system: Mycobacterium tuberculosis; assay: Antibacterial activity against Mycobacterium tuberculosis H37Rv assessed as growth inhibition; type: functional; conditions: for MIC: Mycobacterium tuberculosis, H37Rv
Outline: (§1)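 Serial dilutions started at 6.25 μg/mL against H37Rv in BACTEC 12B medium, read on the BACTEC 460 radiometric system. MIC was taken as the lowest concentration inhibiting 99% of the inoculum.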

[4] = test system: Mycolicibacterium fortuitum; assay: Antibacterial activity against Mycobacterium fortuitum PCM 672 assessed as growth inhibition after 48 hrs by microplate Alamar blue assay; type: functional; conditions: PCM 672, 48 h
Outline: (§2)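 M. fortuitum PCM 672 pre-grown in liquid 79 medium at 37°C for 24 h under aerobic conditions, then diluted to about 2 x 10^5 cfu/mL. Compounds were DMSO stocks (1 mg/mL) diluted in medium, tested at 0.97-250 µg/mL. Incubated at 37°C for 48 h, then Alamar Blue plus 20% Tween 80 added for 2 h more. Read by fluorescence. MIC was the lowest concentration preventing the blue-to-pink change (≥90% growth inhibition). Run two or three times; means and standard error reported.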

Cutibacterium acnes [5] = assay: Antibacterial activity against Propionibacterium acnes PCM 2400 assessed as growth inhibition up to 250 ug/mL after 48 hrs by microplate Alamar blue assay; type: functional, organism-based
[6] = test system: Mycobacterium tuberculosis; assay: Antibacterial activity against Mycobacterium tuberculosis H37Rv assessed as growth inhibition up to 250 ug/mL by BACTEC 460 radiometric assay; type: functional, organism-based
Cutibacterium acnes [7] = assay: Bacteriostatic activity against Propionibacterium acnes PCM 2400 at 0.97 to 250 ug/mL after 48 hrs by microplate Alamar blue assay relative to control; type: functional
[8] = test system: Mycolicibacterium fortuitum; assay: Induction of Mycobacterium fortuitum PCM 672 replication at 15.6 to 31.25 ug/mL after 48 hrs by microplate Alamar blue assay relative to control; type: organism-based; outline: as §2
Cutibacterium acnes [9] = assay: Antibacterial activity against Propionibacterium acnes PCM 2400 assessed as growth inhibition after 48 hrs by microplate Alamar blue assay; type: functional; conditions: PCM 2400, 48 h
[10] = test system: Mycolicibacterium fortuitum; assay: Induction of Mycobacterium fortuitum PCM 672 replication at 0.97 to 250 ug/mL after 48 hrs by microplate Alamar blue assay relative to control; type: organism-based; outline: as §2
Mycobacterium avium [11] = assay: Antibacterial activity against Mycobacterium avium assessed as growth inhibition at 12.5 ug/mL relative to control; type: functional, organism-based
Vero = assay: Cytotoxicity against African green monkey Vero cells; type: cell-based; conditions: Chlorocebus sabaeus
Outline: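 VERO cells were exposed to serially diluted compound, starting at 10 x MIC where solubility in culture medium allowed. IC50 was determined, and the selectivity index was taken as VERO IC50 divided by the M. tuberculosis H37Rv MIC.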

[12] = Selectivity index, ratio of IC50 for African green monkey Vero cells to MIC99 for Mycobacterium tuberculosis H37Rv; type: functional
Outline: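 Cytotoxicity was measured in VERO cells by serial dilution starting at 10× MIC where solubility in culture medium allowed, giving an IC50. SI = VERO IC50 ÷ MIC (99% inhibition) against M. tuberculosis H37Rv from the BACTEC 460 radiometric assay.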

[13] = test system: Mycobacterium tuberculosis; assay: Antibacterial activity against Mycobacterium tuberculosis H37Rv assessed as growth inhibition by BACTEC 460 radiometric assay; type: functional; outline: as §1
[14] = test system: Mycobacterium tuberculosis; assay: Antibacterial activity against Mycobacterium tuberculosis H37Rv assessed as growth inhibition at 0.125 ug/mL by BACTEC 460 radiometric assay relative to control; type: functional; conditions: read-out: GI
[15] = test system: Mycobacterium tuberculosis; assay: Antibacterial activity against Mycobacterium tuberculosis assessed as growth inhibition; type: functional
[16] = test system: Mycolicibacterium fortuitum; assay: Antibacterial activity against Mycobacterium fortuitum PCM 672 assessed as growth inhibition up to 250 ug/mL after 48 hrs by microplate Alamar blue assay; type: functional, organism-based; outline: as §2
Mycobacterium avium [17] = assay: Antibacterial activity against Mycobacterium avium assessed as growth inhibition; type: functional
Cutibacterium acnes [18] = assay: Induction of Propionibacterium acnes PCM 2400 replication at 3.9 to 15.6 ug/mL after 48 hrs by microplate Alamar blue assay relative to control; type: organism-based
Cutibacterium acnes [19] = assay: Induction of Propionibacterium acnes PCM 2400 replication at 0.97 to 250 ug/mL after 48 hrs by microplate Alamar blue assay relative to control; type: organism-based
[20] = test system: Mycolicibacterium fortuitum; assay: Bacteriostatic activity against Mycobacterium fortuitum PCM 672 at 0.97 to 250 ug/mL after 48 hrs by microplate Alamar blue assay relative to control; type: functional; outline: as §2
Mycobacterium avium [21] = assay: Antibacterial activity against Mycobacterium avium assessed as growth inhibition at 2 ug/mL relative to control; type: functional; conditions: read-out: GI

## Cc1cc(C)c2c(=O)n(CN(Cc3ccccc3)Cn3sc4nc(C)cc(C)c4c3=O)sc2n1
Cutibacterium acnes [1]
  Activity: 10%
[2]
  inhibition of growth at 6.25 µg/mL: 6%

## Cc1cc(C)c2c(=O)n(CO)sc2n1
[3]
  growth inhibition (GI): 65%
  MIC: 12.5 µg/mL (≈ 59.5 µM)

## Cc1cc(C)c2c(OCCOC(=O)NC(C)(C)C)nsc2n1
[2]
  inhibition of growth at 6.25 µg/mL: 16%

## NNC(=O)c1ccncc1 [ISONIAZID]
[4]
  MIC50: 0.322 µg/mL (≈ 2.35 µM)
  MIC90: > 250 µg/mL

## Cc1cc(C)c2c(=O)n(CN(Cc3ccccc3Cl)Cn3sc4nc(C)cc(C)c4c3=O)sc2n1
Cutibacterium acnes [5]
  growth inhibition (GI): inactive
[6]
  growth inhibition (GI): inactive

## Cc1cc(C)c2c(=O)n(CN(Cc3ccccn3)Cn3sc4nc(C)cc(C)c4c3=O)sc2n1
Cutibacterium acnes [7]
  inhibition (INH): 36%
Cutibacterium acnes [5]
  growth inhibition (GI): inactive
[2]
  inhibition of growth at 6.25 µg/mL: 4%

## Cc1cc(C)c2c(=O)n(CCOC(=O)NC(C)(C)C)sc2n1
[6]
  growth inhibition (GI): inactive
[8]
  Activity: 10%
Cutibacterium acnes [9]
  MIC90: 3.2 µg/mL (≈ 9.89 µM)

## Cc1cc(C)c2c(OCCOCCOc3ccccc3)nsc2n1
Cutibacterium acnes [5]
  growth inhibition (GI): inactive
[6]
  growth inhibition (GI): inactive

## CCNC(=O)OCCOc1nsc2nc(C)cc(C)c12
Cutibacterium acnes [5]
  growth inhibition (GI): inactive
[10]
  Activity: 10%
Cutibacterium acnes [9]
  MIC50: 184 µg/mL (≈ 623 µM)
[2]
  inhibition of growth at 6.25 µg/mL: 6%

## Cc1cc(C)c2c(=O)n(CC(O)CN3CCN(c4cccc(C(F)(F)F)c4)CC3)sc2n1 (stereo not drawn)
Mycobacterium avium [11]
  growth inhibition (GI): inactive
Vero
  IC50: 4.2 µg/mL (≈ 9 µM)
[12]
  Selectivity Index: 2.69
[13]
  MIC99: 1.56 µg/mL (≈ 3.34 µM)
[2]
  inhibition of growth at 6.25 µg/mL: 100%

## CO[C@H]1/C=C/O[C@@]2(C)Oc3c(C)c(O)c4c(O)c(c(/C=N/N5CCN(C)CC5)c(O)c4c3C2=O)NC(=O)/C(C)=C\C=C\[C@H](C)[C@H](O)[C@@H](C)[C@@H](O)[C@@H](C)[C@H](OC(C)=O)[C@@H]1C [RIFAMPIN]
Vero
  IC50: 58 µg/mL (≈ 70.5 µM)
[13]
  MIC99: 0.125 µg/mL (≈ 0.152 µM)
[14]
  inhibition of growth at 0.125 µg/mL: 98%

## Cc1cc(C)c2c(=O)n(CN3CCN(c4ccc([N+](=O)[O-])cc4)CC3)sc2n1
[15]
  MIC: < 1 µg/mL
Cutibacterium acnes [5]
  growth inhibition (GI): inactive
[16]
  growth inhibition (GI): inactive
Mycobacterium avium [17]
  MIC: < 1 µg/mL
[4]
  MIC50: 197 µg/mL (≈ 493 µM)

## Cc1cc(C)c2c(=O)n(CCOCCOc3ccccc3)sc2n1
Vero
  IC50: 4.1 µg/mL (≈ 11.9 µM)
[12]
  Selectivity Index: 0.68
[13]
  MIC99: 6.25 µg/mL (≈ 18.1 µM)
[2]
  inhibition of growth at 6.25 µg/mL: 100%

## CCCCNC(=O)OCCn1sc2nc(C)cc(C)c2c1=O
Cutibacterium acnes [5]
  growth inhibition (GI): inactive
[16]
  growth inhibition (GI): inactive
[6]
  growth inhibition (GI): inactive
[4]
  MIC50: 125 µg/mL (≈ 386 µM)

## Cc1cc(C)c2c(=O)n(CCCN3CCN(c4cccc(Cl)c4)CC3)sc2n1
Mycobacterium avium [11]
  growth inhibition (GI): inactive
Vero
  IC50: 3.3 µg/mL (≈ 7.91 µM)
[12]
  Selectivity Index: 0.53
[13]
  MIC99: 6.25 µg/mL (≈ 15 µM)
[2]
  inhibition of growth at 6.25 µg/mL: 100%

## Cc1cc(C)c2c(=O)n(CC(O)CN3CCC(Cc4ccccc4)CC3)sc2n1 (stereo not drawn)
Vero
  IC50: 1.6 µg/mL (≈ 3.89 µM)
[12]
  Selectivity Index: 0.25
[13]
  MIC99: 6.25 µg/mL (≈ 15.2 µM)
[2]
  inhibition of growth at 6.25 µg/mL: 100%

## CCCCNC(=O)OCCOc1nsc2nc(C)cc(C)c12
[16]
  growth inhibition (GI): inactive
Cutibacterium acnes [18]
  Activity: > 50%
[6]
  growth inhibition (GI): inactive
[4]
  MIC50: 125 µg/mL (≈ 386 µM)

## COc1ccc(CN(Cn2sc3nc(C)cc(C)c3c2=O)Cn2sc3nc(C)cc(C)c3c2=O)cc1OC
[16]
  growth inhibition (GI): inactive
Cutibacterium acnes [19]
  Activity: 10%
[20]
  inhibition (INH): 21%
[2]
  inhibition of growth at 6.25 µg/mL: 8%

## Cc1cc(C)c2c(=O)n(CC(=O)N3CCN(C)CC3)sc2n1
Vero
  IC50: 7 µg/mL (≈ 21.8 µM)
[12]
  Selectivity Index: 1.12
[13]
  MIC99: 6.25 µg/mL (≈ 19.5 µM)
[2]
  inhibition of growth at 6.25 µg/mL: 100%

## COc1ccc(CN(Cn2sc3nc(C)cc(C)c3c2=O)Cn2sc3nc(C)cc(C)c3c2=O)cc1
Cutibacterium acnes [19]
  Activity: 10%
[6]
  growth inhibition (GI): inactive

## Cc1cc(C)c2c(=O)n(CN(Cc3ccc(Cl)cc3)Cn3sc4nc(C)cc(C)c4c3=O)sc2n1
Cutibacterium acnes [5]
  growth inhibition (GI): inactive
[6]
  growth inhibition (GI): inactive

## O=c1c2ccccc2sn1CO
[3]
  growth inhibition (GI): 100%
  MIC: 12.5 µg/mL (≈ 69 µM)

## COc1ccccc1CN(Cn1sc2nc(C)cc(C)c2c1=O)Cn1sc2nc(C)cc(C)c2c1=O
Cutibacterium acnes [5]
  growth inhibition (GI): inactive
[6]
  growth inhibition (GI): inactive
Cutibacterium acnes [9]
  MIC50: 38 µg/mL (≈ 72.8 µM)
[4]
  MIC50: < 1 µg/mL
  MIC90: < 1 µg/mL

## CC[C@H]1OC(=O)[C@H](C)[C@@H](O[C@H]2C[C@@](C)(OC)[C@@H](O)[C@H](C)O2)[C@H](C)[C@@H](O[C@@H]2O[C@H](C)C[C@H](N(C)C)[C@H]2O)[C@](C)(O)C[C@@H](C)C(=O)[C@H](C)[C@@H](O)[C@]1(C)O [ERYTHROMYCIN]
Cutibacterium acnes [9]
  MIC50: < 1 µg/mL
  MIC90: < 1 µg/mL

## CCNC(=O)OCCn1sc2nc(C)cc(C)c2c1=O
Cutibacterium acnes [5]
  growth inhibition (GI): inactive
Cutibacterium acnes [9]
  MIC50: 6.9 µg/mL (≈ 23.4 µM)
[2]
  inhibition of growth at 6.25 µg/mL: 17%

## CC[C@H]1OC(=O)[C@H](C)[C@@H](O[C@H]2C[C@@](C)(OC)[C@@H](O)[C@H](C)O2)[C@H](C)[C@@H](O[C@@H]2O[C@H](C)C[C@H](N(C)C)[C@H]2O)[C@](C)(OC)C[C@@H](C)C(=O)[C@H](C)[C@@H](O)[C@]1(C)O [CLARITHROMYCIN]
Mycobacterium avium [21]
  inhibition of growth at 2 µg/mL: 98%

## Cc1cc(C)c2c(=O)n(CCOC(=O)Nc3ccccc3)sc2n1
Cutibacterium acnes [5]
  growth inhibition (GI): inactive
[16]
  growth inhibition (GI): inactive
[20]
  inhibition (INH): 42%
[2]
  inhibition of growth at 6.25 µg/mL: 12%

## Cc1cc(C)c2c(OCCOC(=O)Nc3ccccc3)nsc2n1
Cutibacterium acnes [5]
  growth inhibition (GI): inactive
[16]
  growth inhibition (GI): inactive
[6]
  growth inhibition (GI): inactive

## Cc1cc(C)c2c(=O)n(CCN3CCN(c4ccc([N+](=O)[O-])cc4)CC3)sc2n1
[15]
  MIC: < 1 µg/mL
[16]
  growth inhibition (GI): inactive
Mycobacterium avium [17]
  MIC: < 1 µg/mL
[20]
  inhibition (INH): 40%
Cutibacterium acnes [9]
  MIC50: < 1 µg/mL
  MIC90: < 1 µg/mL
